Measurements published in ChEMBL document CHEMBL3351949, “Substituted dithiazole piperazine benzamides as novel amyloid beta peptide reducing agents” (Bioorg Med Chem Lett, 2014).
Active and inactive are the calls of the source. No cut-off for these calls is given here.

Columns and labels:
[1] = target: Amyloid-beta precursor protein (Homo sapiens) (UniProt P05067); test: Reduction in wild type APP751 (unknown origin) expressed in CHO cells at 1 uM after 48 hrs by immunoblotting method; format: cell-based
How it was run: (§1)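 CHO cells stably expressing APP751wt (7WD10) treated 48 h, duplicate wells, DMSO as control. Conditioned medium centrifuged and immunoprecipitated overnight with Ab9 (Aβ 1–16). Aβ detected by SDS-PAGE immunoblot with 6E10/82E1 and ECL, signals quantified by densitometry. Dose-response n=4; ANOVA with Dunnett's post-hoc test.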

N2a = test: Reduction in […] APP695 Sweden mutant (unknown origin) expressed in N2a cells by immunoblotting method; format: cell-based; conditions: Homo sapiens
How it was run: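 Neuro-2a cells stably expressing APP695swe treated at 1.0 μM. Aβ immunoprecipitated from conditioned medium with Ab9 antibody (Aβ 1–16) and detected by immunoblot with 6E10/82E1 mixture.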

[2] = target: Amyloid-beta precursor protein (Homo sapiens) (UniProt P05067); test: Reduction in wild type APP751 (unknown origin) expressed in CHO cells at 500 nM after 48 hrs by immunoblotting method relative to untreated control; format: cell-based; how it was run: as §1
[3] = target: Amyloid-beta precursor protein (Homo sapiens) (UniProt P05067); test: Reduction in wild type APP751 (unknown origin) expressed in CHO cells at 1 uM after 48 hrs by immunoblotting method relative to untreated control; format: cell-based; how it was run: as §1
[4] = target: Amyloid-beta precursor protein (Homo sapiens) (UniProt P05067); test: Reduction in wild type APP751 (unknown origin) expressed in CHO cells at 10 uM after 48 hrs by immunoblotting method relative to untreated control; format: cell-based; how it was run: as §1
[5] = target: Amyloid-beta precursor protein (Homo sapiens) (UniProt P05067); test: Reduction in wild type APP751 (unknown origin) expressed in CHO cells at 50 nM after 48 hrs by immunoblotting method relative to untreated control; format: cell-based; how it was run: as §1
[6] = target: Amyloid-beta precursor protein (Homo sapiens) (UniProt P05067); test: Reduction in wild type APP751 (unknown origin) expressed in CHO cells at 100 nM after 48 hrs by immunoblotting method relative to untreated control; format: cell-based; how it was run: as §1
[7] = target: Amyloid-beta precursor protein (Homo sapiens) (UniProt P05067); test: Reduction in wild type APP751 (unknown origin) expressed in CHO cells assessed as increase in c-terminal fragments at 50 nM to 10 uM after 48 hrs by immunoblotting method relative to untreated control; format: cell-based
How it was run: (§2)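 7WD10 CHO cells (APP751wt) treated 48 h versus DMSO controls. Cells lysed in buffer with protease inhibitors. Full-length APP and C-terminal fragments detected with CT15 antibody by SDS-PAGE immunoblot and ECL, quantified by densitometry. n=4; ANOVA with Dunnett's test.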

[8] = target: Amyloid-beta precursor protein (Homo sapiens) (UniProt P05067); test: Reduction in wild type APP751 (unknown origin) expressed in CHO cells assessed as increase in secreted APPalpha at 50 nM to 10 uM after 48 hrs by immunoblotting method relative to untreated control; format: cell-based
How it was run: (§3)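 48 h treatment of APP751wt-expressing CHO (7WD10) cells, DMSO control. Conditioned medium immunoblotted for sAPPα (6E10), sAPPβ (anti-sAPPβ-wt rabbit IgG) and total sAPP (63G). Detection by ECL, densitometric quantification.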

[9] = target: Amyloid-beta precursor protein (Homo sapiens) (UniProt P05067); test: Reduction in wild type APP751 (unknown origin) expressed in CHO cells assessed as increase in secreted APPbeta at 50 nM to 10 uM after 48 hrs by immunoblotting method relative to untreated control; format: cell-based; how it was run: as §3
[10] = target: Amyloid-beta precursor protein (Homo sapiens) (UniProt P05067); test: Reduction in wild type APP751 (unknown origin) expressed in CHO cells assessed as increase in secreted APPalpha at 50 nM to 10 uM after 48 hrs by immunoblotting method; format: cell-based; set-up: scale not given: the % may be the effect or the level left; how it was run: as §3
[11] = target: Amyloid-beta precursor protein (Homo sapiens) (UniProt P05067); test: Reduction in wild type APP751 (unknown origin) expressed in CHO cells assessed as increase in full length APP level at 50 nM to 10 uM after 48 hrs by immunoblotting method; format: cell-based; how it was run: as §2
[12] = target: Amyloid-beta precursor protein (Homo sapiens) (UniProt P05067); test: Reduction in wild type APP751 (unknown origin) expressed in CHO cells assessed as increase in alpha c-terminal fragments at 50 nM to 10 uM after 48 hrs by immunoblotting method relative to untreated control; format: cell-based; how it was run: as §2
[13] = target: Amyloid-beta precursor protein (Homo sapiens) (UniProt P05067); test: Reduction in wild type APP751 (unknown origin) expressed in CHO cells assessed as increase in alpha c-terminal fragments at 50 nM to 10 uM after 48 hrs by immunoblotting method; format: cell-based; set-up: scale not given: the % may be the effect or the level left; how it was run: as §2
[14] = target: Amyloid-beta precursor protein (Homo sapiens) (UniProt P05067); test: Reduction in wild type APP751 (unknown origin) expressed in CHO cells assessed as increase in beta c-terminal fragments at 50 nM to 10 uM after 48 hrs by immunoblotting method; format: cell-based; how it was run: as §2
CHO [15] = test: Toxicity against CHO cells assessed as induction of cell death up to 1 uM by LDH release assay; format: cell-based, Cricetulus griseus; conditions: chinese hamster
How it was run: (§4)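 Cytotoxicity in CHO cells measured by lactate dehydrogenase release and by MTT reduction. n=4 per group; ANOVA followed by Dunnett's post-hoc test.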

CHO [16] = test: Toxicity against CHO cells assessed as induction of cell death up to 1 uM by MTT assay; format: cell-based, Cricetulus griseus; conditions: chinese hamster; how it was run: as §4
CHO [17] = test: Toxicity against CHO cells assessed as induction of cell death at 10 uM by LDH release assay; format: cell-based, Cricetulus griseus; conditions: chinese hamster; how it was run: as §4
CHO [18] = test: Toxicity against CHO cells assessed as induction of cell death at 10 uM by MTT assay; format: cell-based, Cricetulus griseus; conditions: chinese hamster; how it was run: as §4
Mus musculus = test: Reduction in amyloid plaque numbers in APP/PS1 double transgenic APdeltaE9 mouse 0.5 mg/kg, ip dosed daily for 60 days starting from 4 to 6 months of age; format: functional; conditions: 1440 h, route intraperitoneal
How it was run: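 APP/PS1 double transgenic (APΔE9) mice dosed i.p. daily, 0.5 mg/kg body wt., from 4- to 6-months of age for 60 days. Amyloid plaque numbers counted in brain sections (cortex and hippocampus) versus vehicle-treated mice.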

[19] = Drug level in brain of APP/PS1 double transgenic APdeltaE9 mouse 4 mg/kg, iv measured after 10 mins; format: ADME, organism-based; set-up: dose 4 mg/kg, route intravenous; conditions: read-out: Drug uptake
How it was run: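 Mice given 4 mg/kg by intravenous injection; compound level measured in brain over time after dosing (about 10–20 min window).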

[20] = Half life in brain of APP/PS1 double transgenic APdeltaE9 mouse 4 mg/kg, iv; format: ADME, organism-based; set-up: dose 4 mg/kg, route intravenous

Chain of Amyloid-beta precursor protein (Homo sapiens) (P05067 whole entry, the tested form may be a part): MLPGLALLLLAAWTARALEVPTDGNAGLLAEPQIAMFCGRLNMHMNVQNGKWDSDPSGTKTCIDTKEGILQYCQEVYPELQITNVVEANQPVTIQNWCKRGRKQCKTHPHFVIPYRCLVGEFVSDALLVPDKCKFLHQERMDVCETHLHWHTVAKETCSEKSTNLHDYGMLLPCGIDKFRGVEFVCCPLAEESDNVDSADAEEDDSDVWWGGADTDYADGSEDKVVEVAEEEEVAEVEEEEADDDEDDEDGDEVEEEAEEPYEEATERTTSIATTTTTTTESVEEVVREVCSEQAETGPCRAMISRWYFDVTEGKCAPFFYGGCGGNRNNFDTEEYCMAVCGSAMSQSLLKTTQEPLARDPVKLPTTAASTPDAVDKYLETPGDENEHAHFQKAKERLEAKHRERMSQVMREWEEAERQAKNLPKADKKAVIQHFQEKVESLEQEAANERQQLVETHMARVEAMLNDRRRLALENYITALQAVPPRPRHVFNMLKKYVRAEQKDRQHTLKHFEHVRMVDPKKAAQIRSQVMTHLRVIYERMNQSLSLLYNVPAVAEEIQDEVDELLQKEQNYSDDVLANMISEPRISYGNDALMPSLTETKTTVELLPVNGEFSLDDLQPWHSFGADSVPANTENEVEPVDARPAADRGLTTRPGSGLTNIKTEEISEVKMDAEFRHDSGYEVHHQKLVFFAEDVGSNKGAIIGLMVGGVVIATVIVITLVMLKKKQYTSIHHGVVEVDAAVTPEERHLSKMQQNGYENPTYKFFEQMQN

- inhibition [1]: Active
- inhibition [2]: 31%
- inhibition [3]: 54%
- inhibition [4]: 63%
- inhibition [5]: 21%
- inhibition [6]: 20%
- inhibition [7]: Dose-dependent effect
- inhibition [8]: Dose-dependent effect
- inhibition [9]: inactive
- Activity [10]: 40%
- inhibition [11]: Dose-dependent effect
- inhibition [12]: Dose-dependent effect
- Activity [13]: 80%
- inhibition [14]: inactive
- concentration at 10 min [19]: 40 ng/mL
- half-life [20]: 6.7 min
Structure (SMILES): NC(=O)c1ccc(N2CCN(c3nc(-c4cccc(O)c4)cs3)CC2)c(Nc2nc(-c3cccc(O)c3)cs2)c1
- inhibition (N2a): Active
- Activity (CHO [15]): Non-toxic
- Activity (CHO [16]): Non-toxic
- Activity (CHO [17]): Toxic
- Activity (CHO [18]): Toxic
- inhibition in vivo at 0.5 mg/kg (Mus musculus): 39%
